Source: PubChem BioAssay AID652163 (Broad Institute, 2013)
The campaign covered roughly 360,000 compounds. About 500 (0.14%) were called active. The entries come from a sample that favours actives as a whole. A number with no mark means an inactive call.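 Rule for the calls: active = mean inhibition of at least 70% across replicates, with every replicate also reaching that level; inconclusive = mean inhibition reaches 70% but some replicates fall short; inactive = mean inhibition below 70%.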

These compounds were tested against Protein S100-A4 (Homo sapiens) (UniProt P26447) (assay: human S100A4 protein-peptide interaction blockers – biochemical, fluorescence polarization, TAMRA-MyoIIA peptide, primary screen (AID 652163)). Settings: at 10.7 µM, stronger effect = higher value.
Protein S100-A4 (Homo sapiens), sequence (P26447 whole entry, looked up): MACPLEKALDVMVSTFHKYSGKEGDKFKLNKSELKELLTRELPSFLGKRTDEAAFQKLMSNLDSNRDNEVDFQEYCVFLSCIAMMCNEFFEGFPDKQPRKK
Outline: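 Test system: S100A4 monomer protein. Medium: HEPES buffer with Ca2+, pH 7.2. Reagent: fluorescent myosin IIA peptide, 5 nM. Compound dosing: single-point compound testing. Timing: 5 min between mix addition and reading. Benchmarks: DMSO neutral and TFP positive wells.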

Row | SMILES | inhibition
1 | C[C@@H]1CN([C@H](C)CO)C(=O)c2cc(-c3ccncc3)cnc2O[C@@H]1CN(C)C(=O)Cc1cccnc1 | 11.8%
2 | COCC#Cc1cnc2c(c1)C(=O)N([C@@H](C)CO)C[C@@H](C)[C@H](CN(C)C(=O)Nc1ccccc1OC)O2 | 5.05%
3 | CC(C)NC(=O)Nc1ccc2c(c1)C(=O)N([C@@H](C)CO)C[C@@H](C)[C@H](CN(C)C(=O)Cc1ccccc1)OCCCC[C@H](C)O2 | 2.76%
4 | COCC#Cc1cnc2c(c1)C(=O)N([C@H](C)CO)C[C@@H](C)[C@@H](CN(C)C(=O)Nc1cccc(F)c1)O2 | -1.97%
5 | C[C@@H]1CN([C@H](C)CO)C(=O)c2cc(NC(=O)Cn3cnnn3)ccc2O[C@@H]1CN(C)CC1CC1 | 13.2%
6 | C[C@H](O)C#Cc1ccc2c(c1)O[C@H](CN(C)Cc1ccccn1)[C@H](C)CN([C@H](C)CO)S2(=O)=O | -12.6%
7 | Cc1noc(C)c1S(=O)(=O)N(C)C[C@@H]1OCCCC[C@@H](C)Oc2ccc(NS(=O)(=O)c3ccccc3)cc2C(=O)N([C@H](C)CO)C[C@@H]1C | -6.41%
8 | CN1c2ccc(-c3ccccc3)cc2[C@@H]2[C@@H](CCN2C(=O)c2ccncc2)[C@@H]1CO | 0.924%
9 | CN(C)CC(=O)N[C@H]1CC[C@@H](CCNC(=O)C2CCCC2)O[C@@H]1CO | 4.07%
10 | C[C@@H]1CN([C@@H](C)CO)S(=O)(=O)c2ccc(C#CCC3CCCC3)cc2O[C@H]1CN(C)Cc1ccc(C(=O)O)cc1 | -3.27%
11 | COCC#Cc1ccc([C@@H]2[C@H]3CN(C(=O)C4CCOCC4)CC(=O)N3[C@H]2CO)cc1 | 10.1%
12 | C[C@H]1CN([C@@H](C)CO)C(=O)c2cc(-c3cccc(F)c3)cnc2O[C@@H]1CN(C)C(=O)c1ccccn1 | 1.67%
13 | Cc1noc(C)c1S(=O)(=O)N(C)C[C@H]1OCCCC[C@H](C)Oc2ccc(NS(=O)(=O)c3ccccc3)cc2C(=O)N([C@H](C)CO)C[C@@H]1C | 106% (active)
14 | O=C(Nc1ccc(F)cc1)N1C[C@H]2[C@@H](c3ccccc31)[C@@H](CO)N2Cc1cocn1 | -2.03%
15 | CO[C@H]1CN(C)C(=O)c2ccc(NC(=O)Nc3ccc4c(c3)OCO4)cc2OC[C@H](C)NC[C@H]1C | 6.05%
16 | O=C(Cc1ccccc1)N1C[C@H]2[C@@H](c3ccccc31)[C@H](CO)N2C(=O)c1ccc(F)cc1 | 7.78%
17 | Cn1cnc(S(=O)(=O)N2C[C@@H](O)COC[C@@H]3O[C@H](CC(=O)NC4CCC4)CC[C@H]32)c1 | 0.326%
